In ChEMBL document CHEMBL2311311, “Synthesis and in vitro activity of 1,2,4-triazole-ciprofloxacin hybrids against drug-susceptible and drug-resistant bacteria” (Eur J Med Chem, 2013):
pEC50: −log10 of the molar value. In brackets after ≈: the same amount, converted by molar mass.

Assays:
[1] = tested on: Staphylococcus epidermidis; experiment: Antimicrobial activity against Staphylococcus epidermidis ATCC 12228 by broth microdilution method; format: functional
Procedure, shortened: (§1)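 Inocula were saline (0.85% NaCl) suspensions at 0.5 McFarland (150 × 10⁶ CFU/mL). Compounds were first screened by agar dilution on Mueller-Hinton agar, and active ones then went to broth microdilution. MIC is the lowest concentration inhibiting growth. The negative control was medium containing DMSO at the final concentration, without compound.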

HEK293 = experiment: Cytotoxicity against HEK293 cells after 48 hrs by MTT assay; format: cell-based; settings: Homo sapiens, HEK293, 48 h
Procedure, shortened: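 HEK-293 cells were seeded at 3 × 10⁵ cells/well and pre-incubated 24 h at 37 °C under 5% CO₂. Compounds came from 50 mg/mL DMSO stocks diluted in medium with 2% FBS, at final concentrations of 2–500. Exposure was 48 h at 37 °C with MTT formazan read on a plate reader. EC50 is growth inhibition relative to control cells, given as mean ± SD of three independent experiments.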

Staphylococcus aureus [2] = experiment: Antimicrobial activity against Staphylococcus aureus ATCC 25923 by broth microdilution method; format: functional; procedure, shortened: as §1
Micrococcus luteus [3] = experiment: Ratio of ciprofloxacin MIC to compound MIC for Micrococcus luteus ATCC 10240 by broth microdilution method; format: functional
Pseudomonas aeruginosa [4] = experiment: Antimicrobial activity against Pseudomonas aeruginosa ATCC 9027 by broth microdilution method; format: functional; procedure, shortened: as §1
Bacillus subtilis = experiment: Antimicrobial activity against Bacillus subtilis ATCC 6633 by broth microdilution method; format: functional; procedure, shortened: as §1
Micrococcus luteus [5] = experiment: Antimicrobial activity against Micrococcus luteus ATCC 10240 by broth microdilution method; format: functional; procedure, shortened: as §1
Bacillus cereus = experiment: Antimicrobial activity against Bacillus cereus ATCC 10876 by broth microdilution method; format: functional; procedure, shortened: as §1
Staphylococcus aureus [6] = experiment: Ratio of MBC to MIC for methicillin-resistant Staphylococcus aureus 14001 by broth microdilution method; format: functional
Procedure, shortened: (§2)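 Inoculum in sterile saline (0.85% NaCl), adjusted to 0.5 McFarland (150 × 10⁶ CFU/mL). Compounds first screened by agar dilution on Mueller-Hinton agar, then titrated by broth microdilution. Medium with DMSO at the final concentration and no compound served as negative control. MIC is the lowest concentration inhibiting growth. MBC is the lowest concentration giving >99.9% reduction in CFU of the initial inoculum.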

Escherichia coli = experiment: Antimicrobial activity against Escherichia coli ATCC 25922 by broth microdilution method; format: functional; procedure, shortened: as §1
Proteus mirabilis = experiment: Antimicrobial activity against Proteus mirabilis ATCC 12453 by broth microdilution method; format: functional; procedure, shortened: as §1
Staphylococcus aureus [7] = experiment: Antimicrobial activity against methicillin-resistant Staphylococcus aureus 14001 by broth microdilution method; format: functional; procedure, shortened: as §2
Pseudomonas aeruginosa [8] = experiment: Ratio of ciprofloxacin MIC to compound MIC for Pseudomonas aeruginosa ATCC 9027 by broth microdilution method; format: functional
Staphylococcus aureus [9] = experiment: Ratio of ciprofloxacin MIC to compound MIC for Staphylococcus aureus ATCC 25923 by broth microdilution method; format: functional
[10] = Selectivity ratio of EC50 for HEK293 cells to MIC for methicillin-resistant Staphylococcus aureus 14001; format: functional
Procedure, shortened: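 HEK-293 cells grown at 37 °C in humidified 5% CO₂ with penicillin and […] streptomycin. Seeded at 3 × 10⁵ cells/well for 24 h. Compounds (50 mg/mL DMSO stock) were diluted in medium with 2% FBS to final 2–500 µg/mL and applied for 48 h at 37 °C. Read-out was MTT formazan. EC50 was taken relative to control-cell growth, mean ± SD of three independent experiments, then divided by the MRSA MIC.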

Staphylococcus aureus [11] = experiment: Ratio of ciprofloxacin MIC to compound MIC for methicillin-resistant Staphylococcus aureus 14001 by broth microdilution method; format: functional; procedure, shortened: as §2
Staphylococcus aureus [12] = experiment: Ratio of vancomycin MIC to compound MIC for methicillin-resistant Staphylococcus aureus 14001 by broth microdilution method; format: functional; procedure, shortened: as §2

SMILES	MIC [1]	pEC50 (HEK293)	MIC (Staphylococcus aureus [2])	Ratio (Micrococcus luteus [3])	MIC (Pseudomonas aeruginosa [4])	MIC (Bacillus subtilis)	MIC (Micrococcus luteus [5])	MIC (Bacillus cereus)	Ratio (Staphylococcus aureus [6])	MIC (Escherichia coli)	MIC (Proteus mirabilis)	MBC (Staphylococcus aureus [7])	MIC (Staphylococcus aureus [7])	Ratio (Pseudomonas aeruginosa [8])	Ratio (Staphylococcus aureus [9])	Ratio [10]	Ratio (Staphylococcus aureus [11])	Ratio (Staphylococcus aureus [12])
CCn1c(-c2cccc(Cl)c2)nn(CN2CCN(c3cc4c(cc3F)c(=O)c(C(=O)O)cn4C3CC3)CC2)c1=S	0.84 µM (≈ 0.49 µg/mL)	4.40	0.84 µM (≈ 0.49 µg/mL)	7.5	0.41 µM (≈ 0.239 µg/mL)	0.1 µM (≈ 0.0583 µg/mL)	0.84 µM (≈ 0.49 µg/mL)	0.2 µM (≈ 0.117 µg/mL)	2	0.051 µM (≈ 0.0297 µg/mL)	0.051 µM (≈ 0.0297 µg/mL)	0.84 µM (≈ 0.49 µg/mL)	0.41 µM (≈ 0.239 µg/mL)					
CCCCn1c(-c2cccc(Cl)c2)nn(CN2CCN(c3cc4c(cc3F)c(=O)c(C(=O)O)cn4C3CC3)CC2)c1=S	1.6 µM (≈ 0.978 µg/mL)		3.19 µM (≈ 1.95 µg/mL)		0.8 µM (≈ 0.489 µg/mL)	0.2 µM (≈ 0.122 µg/mL)	6.4 µM (≈ 3.91 µg/mL)	0.39 µM (≈ 0.238 µg/mL)	1	0.098 µM (≈ 0.0599 µg/mL)	0.098 µM (≈ 0.0599 µg/mL)	1.6 µM (≈ 0.978 µg/mL)	1.6 µM (≈ 0.978 µg/mL)					
CCCCCCn1c(-c2cccc(Cl)c2)nn(CN2CCN(c3cc4c(cc3F)c(=O)c(C(=O)O)cn4C3CC3)CC2)c1=S	1.53 µM (≈ 0.978 µg/mL)		1.53 µM (≈ 0.978 µg/mL)		0.77 µM (≈ 0.492 µg/mL)	0.19 µM (≈ 0.121 µg/mL)	3.05 µM (≈ 1.95 µg/mL)	0.77 µM (≈ 0.492 µg/mL)	2	0.047 µM (≈ 0.03 µg/mL)	0.19 µM (≈ 0.121 µg/mL)	3.05 µM (≈ 1.95 µg/mL)	1.53 µM (≈ 0.978 µg/mL)					
O=C(O)c1cn(C2CC2)c2cc(N3CCN(Cn4nc(-c5cccc(O)c5)n(-c5cccc([N+](=O)[O-])c5)c4=S)CC3)c(F)cc2c1=O	0.74 µM (≈ 0.487 µg/mL)		0.74 µM (≈ 0.487 µg/mL)		0.18 µM (≈ 0.118 µg/mL)	0.18 µM (≈ 0.118 µg/mL)	1.49 µM (≈ 0.98 µg/mL)	0.18 µM (≈ 0.118 µg/mL)	2	0.023 µM (≈ 0.0151 µg/mL)	0.023 µM (≈ 0.0151 µg/mL)	0.74 µM (≈ 0.487 µg/mL)	0.36 µM (≈ 0.237 µg/mL)	4				
O=C(O)c1cn(C2CC2)c2cc(N3CCN(Cn4nc(-c5cccc(O)c5)n(-c5cccc(I)c5)c4=S)CC3)c(F)cc2c1=O	0.66 µM (≈ 0.487 µg/mL)		0.66 µM (≈ 0.487 µg/mL)		0.081 µM (≈ 0.0598 µg/mL)	0.32 µM (≈ 0.236 µg/mL)	1.33 µM (≈ 0.982 µg/mL)	0.16 µM (≈ 0.118 µg/mL)	1	0.041 µM (≈ 0.0303 µg/mL)	0.041 µM (≈ 0.0303 µg/mL)	0.66 µM (≈ 0.487 µg/mL)	0.66 µM (≈ 0.487 µg/mL)	8				
O=C(O)c1cn(C2CC2)c2cc(N3CCN(Cn4nc(-c5cccc(O)c5)n(-c5ccc(Cl)cc5Cl)c4=S)CC3)c(F)cc2c1=O	0.35 µM (≈ 0.239 µg/mL)		0.35 µM (≈ 0.239 µg/mL)		0.088 µM (≈ 0.06 µg/mL)	0.18 µM (≈ 0.123 µg/mL)	1.44 µM (≈ 0.981 µg/mL)	0.18 µM (≈ 0.123 µg/mL)	2	0.044 µM (≈ 0.03 µg/mL)	0.022 µM (≈ 0.015 µg/mL)	0.71 µM (≈ 0.484 µg/mL)	0.35 µM (≈ 0.239 µg/mL)	8	8.5			
O=C(O)c1cn(C2CC2)c2cc(N3CCN(Cn4nc(-c5cccc(O)c5)n(-c5cc(Cl)cc(Cl)c5)c4=S)CC3)c(F)cc2c1=O	0.35 µM (≈ 0.239 µg/mL)	4.28	0.72 µM (≈ 0.491 µg/mL)		0.088 µM (≈ 0.06 µg/mL)	0.18 µM (≈ 0.123 µg/mL)	1.44 µM (≈ 0.981 µg/mL)	0.18 µM (≈ 0.123 µg/mL)	4	0.022 µM (≈ 0.015 µg/mL)	0.044 µM (≈ 0.03 µg/mL)	0.35 µM (≈ 0.239 µg/mL)	0.088 µM (≈ 0.06 µg/mL)	8		600	17	8
O=C(O)c1cn(C2CC2)c2cc(N3CCN(Cn4ncn(-c5cccc(I)c5)c4=S)CC3)c(F)cc2c1=O	6.05 µM (≈ 3.91 µg/mL)		12.1 µM (≈ 7.81 µg/mL)		1.52 µM (≈ 0.983 µg/mL)	0.37 µM (≈ 0.239 µg/mL)	24.2 µM (≈ 15.6 µg/mL)	3.02 µM (≈ 1.95 µg/mL)	2	0.093 µM (≈ 0.0601 µg/mL)	0.18 µM (≈ 0.116 µg/mL)	12.1 µM (≈ 7.81 µg/mL)	6.05 µM (≈ 3.91 µg/mL)					
Cc1nn(CN2CCN(c3cc4c(cc3F)c(=O)c(C(=O)O)cn4C3CC3)CC2)c(=S)n1-c1cccc(I)c1	23.7 µM (≈ 15.6 µg/mL)		23.7 µM (≈ 15.6 µg/mL)		2.95 µM (≈ 1.95 µg/mL)	1.48 µM (≈ 0.978 µg/mL)	94.6 µM (≈ 62.5 µg/mL)	1.48 µM (≈ 0.978 µg/mL)	1	0.36 µM (≈ 0.238 µg/mL)	0.74 µM (≈ 0.489 µg/mL)	23.7 µM (≈ 15.6 µg/mL)	23.7 µM (≈ 15.6 µg/mL)					
CCCc1nn(CN2CCN(c3cc4c(cc3F)c(=O)c(C(=O)O)cn4C3CC3)CC2)c(=S)n1-c1cccc(I)c1	90.8 µM (≈ 62.5 µg/mL)		90.8 µM (≈ 62.5 µg/mL)		22.7 µM (≈ 15.6 µg/mL)	5.68 µM (≈ 3.91 µg/mL)	182 µM (≈ 125 µg/mL)	22.7 µM (≈ 15.6 µg/mL)	1	0.71 µM (≈ 0.489 µg/mL)	2.83 µM (≈ 1.95 µg/mL)	182 µM (≈ 125 µg/mL)	182 µM (≈ 125 µg/mL)					
